Source: ChEMBL document CHEMBL1137702, “Identification of hydrolytically stable and selective P2Y(1) receptor agonists” (Eur J Med Chem, 2009)
Calls of active or inactive are those of the source. The calls are words filed in the database; no cut-off is given here.

Legend:
[1] = target: T1, Ectonucleoside triphosphate diphosphohydrolase 8 (Homo sapiens) (UniProt Q5MY95); experiment: Activity of human NTPDase 8 expressed in human 293T cells assessed as drug hydrolysis at 100 uM after 20 mins relative to ATP; type: cell-based; set-up: scale not given: the % may be the effect or the level left
T1 sequence (whole entry): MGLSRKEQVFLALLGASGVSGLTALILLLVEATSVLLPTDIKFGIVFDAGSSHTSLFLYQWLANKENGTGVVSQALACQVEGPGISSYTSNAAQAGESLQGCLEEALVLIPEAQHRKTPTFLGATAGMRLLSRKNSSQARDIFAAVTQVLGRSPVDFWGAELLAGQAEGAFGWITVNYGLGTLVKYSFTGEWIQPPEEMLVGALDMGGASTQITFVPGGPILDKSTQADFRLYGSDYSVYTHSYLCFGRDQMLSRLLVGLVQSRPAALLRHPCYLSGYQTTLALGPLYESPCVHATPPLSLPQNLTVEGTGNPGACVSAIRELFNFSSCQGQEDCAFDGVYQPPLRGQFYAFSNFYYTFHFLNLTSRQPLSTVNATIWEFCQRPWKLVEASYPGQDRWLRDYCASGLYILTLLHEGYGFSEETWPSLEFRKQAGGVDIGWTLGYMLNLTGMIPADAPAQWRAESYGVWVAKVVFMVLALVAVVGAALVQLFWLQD
In short: (§1)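 Human NTPDase1, 2, 3 or 8 in crude extracts of transfected 293T cells, pre-incubated 3 min at 37 °C in Tris-Ringer buffer pH 7.4. […] Untransfected-cell extract activity subtracted.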

[2] = target: P2Y purinoceptor 6 (Rattus norvegicus) (UniProt Q63371); experiment: Antagonist activity at rat P2Y6 receptor expressed in human 1321N1 cells assessed as inhibition of UDP-induced increase in intracellular calcium concentration by dual-excitation spectrofluorimetric analysis; type: functional, cell-based
Chain of P2Y purinoceptor 6 (Rattus norvegicus) (Q63371 whole entry): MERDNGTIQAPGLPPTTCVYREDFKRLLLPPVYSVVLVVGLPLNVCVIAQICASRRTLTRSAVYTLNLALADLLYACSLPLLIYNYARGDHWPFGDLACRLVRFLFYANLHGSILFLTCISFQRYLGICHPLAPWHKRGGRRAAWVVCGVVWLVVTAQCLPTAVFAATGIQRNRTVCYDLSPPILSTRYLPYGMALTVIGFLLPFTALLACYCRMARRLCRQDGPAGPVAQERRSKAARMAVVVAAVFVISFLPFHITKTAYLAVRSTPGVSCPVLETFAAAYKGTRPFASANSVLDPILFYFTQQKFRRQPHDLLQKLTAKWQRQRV
In short: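 Fura-2-loaded suspensions of stably transfected 1321N1 cells were assayed at 37 °C in HEPES-buffered saline pH 7.4 with 1 mM Ca2+ and Mg2+. […] [Ca2+]i was read by dual-excitation spectrofluorometry.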

P2Y purinoceptor 2 = P2Y purinoceptor 2 (Homo sapiens, UniProt P41231); experiment: Agonist activity at human P2Y2 receptor expressed in human 1321N1 cells assessed as increase in intracellular calcium concentration by dual-excitation spectrofluorimetric analysis; type: functional, cell-based
Chain of P2Y purinoceptor 2 (P41231 whole entry): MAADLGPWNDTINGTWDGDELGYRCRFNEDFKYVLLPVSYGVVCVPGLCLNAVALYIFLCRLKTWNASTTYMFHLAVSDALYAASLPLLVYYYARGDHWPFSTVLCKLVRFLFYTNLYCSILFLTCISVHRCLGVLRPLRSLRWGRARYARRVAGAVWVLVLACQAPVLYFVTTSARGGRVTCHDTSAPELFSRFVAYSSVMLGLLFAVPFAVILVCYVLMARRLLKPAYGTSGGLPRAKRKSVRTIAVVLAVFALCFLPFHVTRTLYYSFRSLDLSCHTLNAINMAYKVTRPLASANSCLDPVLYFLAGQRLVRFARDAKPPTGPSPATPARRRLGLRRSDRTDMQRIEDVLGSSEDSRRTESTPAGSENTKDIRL
In short: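 1321N1 astrocytoma cells stably expressing the receptor (turkey P2Y1, human P2Y2, human P2Y4, rat P2Y6) were grown with G-418 selection. Fura-2-loaded cell suspensions were exposed at 37 °C in 10 mM HEPES-buffered saline pH 7.4 with 1 mM CaCl2 and 1 mM MgCl2. Peak [Ca2+]i rise was measured over a range of concentrations to derive EC50.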

[3] = target: T2, Ectonucleoside triphosphate diphosphohydrolase 2 (Homo sapiens) (UniProt Q9Y5L3); experiment: Activity of human NTPDase 2 expressed in human 293T cells assessed as drug hydrolysis at 100 uM after 20 mins relative to ATP; type: cell-based; set-up: scale not given: the % may be the effect or the level left; in short: as §1
T2 sequence (whole entry): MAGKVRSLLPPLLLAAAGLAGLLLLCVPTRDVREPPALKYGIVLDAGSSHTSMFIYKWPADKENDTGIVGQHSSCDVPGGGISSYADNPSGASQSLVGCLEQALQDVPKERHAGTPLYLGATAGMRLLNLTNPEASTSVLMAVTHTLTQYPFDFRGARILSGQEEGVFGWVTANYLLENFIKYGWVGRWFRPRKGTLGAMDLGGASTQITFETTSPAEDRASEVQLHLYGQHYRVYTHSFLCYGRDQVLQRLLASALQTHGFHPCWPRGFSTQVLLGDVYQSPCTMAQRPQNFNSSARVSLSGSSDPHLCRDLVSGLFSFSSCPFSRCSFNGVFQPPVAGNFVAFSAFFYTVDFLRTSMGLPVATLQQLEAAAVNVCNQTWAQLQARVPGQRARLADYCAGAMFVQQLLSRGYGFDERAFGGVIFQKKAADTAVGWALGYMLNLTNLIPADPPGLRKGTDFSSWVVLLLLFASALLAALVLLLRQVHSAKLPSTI

[4] = target: T3, Ectonucleotide pyrophosphatase/phosphodiesterase family member 3 (Homo sapiens) (UniProt O14638); experiment: Activity of human NPP3 expressed in human 293T cells assessed as drug hydrolysis at 100 uM after 20 mins by reverse-phase HPLC relative to p-nitrophenyl-thymidine-5-monophosphate; type: cell-based; set-up: scale not given: the % may be the effect or the level left
T3 sequence (whole entry): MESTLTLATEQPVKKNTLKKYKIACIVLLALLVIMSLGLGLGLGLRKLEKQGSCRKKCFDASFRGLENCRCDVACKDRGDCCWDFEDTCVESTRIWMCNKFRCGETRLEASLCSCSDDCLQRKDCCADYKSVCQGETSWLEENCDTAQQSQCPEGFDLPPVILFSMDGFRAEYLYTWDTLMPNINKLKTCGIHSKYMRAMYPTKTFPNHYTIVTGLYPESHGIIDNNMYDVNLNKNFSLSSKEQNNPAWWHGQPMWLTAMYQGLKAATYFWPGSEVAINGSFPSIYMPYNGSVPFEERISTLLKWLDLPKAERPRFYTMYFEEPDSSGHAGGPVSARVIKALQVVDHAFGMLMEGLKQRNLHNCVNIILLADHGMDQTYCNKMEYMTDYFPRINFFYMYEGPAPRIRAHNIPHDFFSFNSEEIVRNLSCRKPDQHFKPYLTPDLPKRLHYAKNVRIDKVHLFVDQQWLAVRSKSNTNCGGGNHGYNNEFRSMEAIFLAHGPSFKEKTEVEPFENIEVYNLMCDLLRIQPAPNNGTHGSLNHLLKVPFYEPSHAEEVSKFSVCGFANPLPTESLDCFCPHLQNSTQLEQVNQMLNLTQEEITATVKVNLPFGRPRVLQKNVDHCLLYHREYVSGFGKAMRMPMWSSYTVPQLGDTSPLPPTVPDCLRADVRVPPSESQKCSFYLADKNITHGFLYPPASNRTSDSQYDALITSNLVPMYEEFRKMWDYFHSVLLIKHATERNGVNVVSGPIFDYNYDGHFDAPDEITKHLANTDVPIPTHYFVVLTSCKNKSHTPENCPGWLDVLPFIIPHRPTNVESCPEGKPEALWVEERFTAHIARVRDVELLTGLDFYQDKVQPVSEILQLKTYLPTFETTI
In short: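 Crude extract of 293T cells transfected with human NPP1 or NPP3, pre-incubated 3 min at 37 °C in 1 mM CaCl2, 140 mM NaCl, 5 mM KCl, 50 mM Tris pH 8.5. Substrate at 100 µM final for 20 min, stopped in ice-cold perchloric acid and neutralized with KOH. Loss of analogue quantified by reverse-phase HPLC with ion-pair phosphate mobile phase pH 7.0. pnp-TMP (p-nitrophenol at 410 nm) served as the 100% reference.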

[5] = target: P2Y purinoceptor 1 (Meleagris gallopavo) (UniProt P49652); experiment: Agonist activity at turkey P2Y1 receptor expressed in human 1321N1 cells assessed as increase in intracellular calcium concentration by dual-excitation spectrofluorimetric analysis; type: functional, cell-based
Chain of P2Y purinoceptor 1 (Meleagris gallopavo) (P49652 whole entry): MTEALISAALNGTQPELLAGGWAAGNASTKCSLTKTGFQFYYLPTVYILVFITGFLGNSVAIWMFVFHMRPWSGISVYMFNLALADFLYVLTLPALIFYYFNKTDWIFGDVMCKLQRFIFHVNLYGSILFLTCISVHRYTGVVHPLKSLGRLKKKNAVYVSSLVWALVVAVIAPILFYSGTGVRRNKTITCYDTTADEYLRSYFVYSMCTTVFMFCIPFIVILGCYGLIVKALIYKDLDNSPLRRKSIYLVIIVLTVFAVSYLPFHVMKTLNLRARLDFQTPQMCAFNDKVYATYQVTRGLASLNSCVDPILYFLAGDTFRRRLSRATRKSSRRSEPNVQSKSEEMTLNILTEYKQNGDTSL

SMILES | Activity [1] [%] | Activity [2] | Activity (P2Y purinoceptor 2) | Activity [3] [%] | Activity [4] [%] | Activity [5]
CSc1nc(N)c2ncn([C@@H]3O[C@H](COP(=O)(O)OP(=O)(O)CP(=O)(O)O)[C@@H](O)[C@H]3O)c2n1 | 7 | inactive | inactive | 2 | 10 | –
BP(=O)(OC[C@H]1O[C@@H](n2cnc3c(N)nc(SC)nc32)[C@H](O)[C@@H]1O)OP(=O)(O)CP(=O)(O)O (single isomer, unassigned; diastereomer A) | 4 | inactive | inactive | 1 | 9.9 | inactive
BP(=O)(OC[C@H]1O[C@@H](n2cnc3c(N)nc(SC)nc32)[C@H](O)[C@@H]1O)OP(=O)(O)CP(=O)(O)O (single isomer, unassigned; diastereomer B) | 3 | inactive | inactive | 1 | 0 | –

Continued, values first:

Activity [1] [%] | Activity [2] | Activity (P2Y purinoceptor 2) | Activity [3] [%] | Activity [4] [%] | Activity [5] | SMILES
2 | inactive | inactive | 1 | 0 | inactive | BP(=O)(OC[C@H]1O[C@@H](n2cnc3c(N)ncnc32)[C@H](O)[C@@H]1O)OP(=O)(O)CP(=O)(O)O (stereo partly drawn)
< 1 | inactive | inactive | 0 | 3 | inactive | BP(=O)(OC[C@H]1O[C@@H](n2cnc3c(N)ncnc32)[C@H](O)[C@@H]1O)OP(=O)(O)CP(=O)(O)O (single isomer, unassigned; diastereomer B)
